Measurements as given in ChEMBL document CHEMBL4387722.

How the values were obtained:
[1] = target: T1, Tyrosine-protein phosphatase non-receptor type 5 (Homo sapiens, UniProt P54829); experiment: Inhibition of human PTPN5 expressed in Escherichia coli Rosetta 2 (DE3) using pNPP as substrate after 45 mins by spectrophotometric method
T1 sequence (P54829 whole entry): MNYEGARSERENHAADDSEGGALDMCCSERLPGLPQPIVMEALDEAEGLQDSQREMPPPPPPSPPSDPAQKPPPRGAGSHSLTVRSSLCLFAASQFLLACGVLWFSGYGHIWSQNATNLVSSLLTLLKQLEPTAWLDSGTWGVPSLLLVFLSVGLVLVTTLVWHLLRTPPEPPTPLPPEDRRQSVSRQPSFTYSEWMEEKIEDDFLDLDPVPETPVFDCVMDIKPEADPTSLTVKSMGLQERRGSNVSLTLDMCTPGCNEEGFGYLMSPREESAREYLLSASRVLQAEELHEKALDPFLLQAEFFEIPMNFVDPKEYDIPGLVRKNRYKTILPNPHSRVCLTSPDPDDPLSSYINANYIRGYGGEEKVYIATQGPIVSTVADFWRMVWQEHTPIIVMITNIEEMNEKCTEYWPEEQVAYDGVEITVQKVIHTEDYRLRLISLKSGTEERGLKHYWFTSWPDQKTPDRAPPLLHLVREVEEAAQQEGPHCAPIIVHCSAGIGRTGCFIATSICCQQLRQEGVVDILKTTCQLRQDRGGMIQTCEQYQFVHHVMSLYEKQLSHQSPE

[2] = target: T2, Tyrosine-protein phosphatase non-receptor type 1 (Homo sapiens, UniProt P18031); experiment: Inhibition of human PTPN1 expressed in Escherichia coli Rosetta 2 (DE3) using pNPP as substrate after 45 mins by spectrophotometric method
T2 sequence (P18031 whole entry): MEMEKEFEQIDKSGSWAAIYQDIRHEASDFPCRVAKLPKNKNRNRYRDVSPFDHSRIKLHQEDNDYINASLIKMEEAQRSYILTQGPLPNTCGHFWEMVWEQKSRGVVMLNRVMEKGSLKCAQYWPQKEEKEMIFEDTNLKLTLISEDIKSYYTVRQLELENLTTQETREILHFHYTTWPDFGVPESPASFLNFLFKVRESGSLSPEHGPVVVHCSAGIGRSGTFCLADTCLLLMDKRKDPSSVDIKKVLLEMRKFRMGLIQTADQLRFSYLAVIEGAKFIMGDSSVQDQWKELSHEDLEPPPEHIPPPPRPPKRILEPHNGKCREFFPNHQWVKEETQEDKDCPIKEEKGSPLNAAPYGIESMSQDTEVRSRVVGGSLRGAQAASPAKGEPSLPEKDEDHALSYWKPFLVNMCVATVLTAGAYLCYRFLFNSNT

[3] = system: Mycobacterium tuberculosis; experiment: Antitubercular activity against Mycobacterium tuberculosis H37Rv after 5 days at 200 uM relative to control; assay type: functional; conditions: 120 h
How it was run: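 M. tuberculosis grown in liquid culture with compound at a fixed 200 μM for 5 days. Growth inhibition expressed as percent of control.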

[4] = target: T3, Tyrosine-protein phosphatase non-receptor type 2 (Homo sapiens, UniProt P17706); experiment: Inhibition of human PTPN2 expressed in Escherichia coli Rosetta 2 (DE3) using pNPP as substrate after 45 mins by spectrophotometric method
T3 sequence (P17706 whole entry): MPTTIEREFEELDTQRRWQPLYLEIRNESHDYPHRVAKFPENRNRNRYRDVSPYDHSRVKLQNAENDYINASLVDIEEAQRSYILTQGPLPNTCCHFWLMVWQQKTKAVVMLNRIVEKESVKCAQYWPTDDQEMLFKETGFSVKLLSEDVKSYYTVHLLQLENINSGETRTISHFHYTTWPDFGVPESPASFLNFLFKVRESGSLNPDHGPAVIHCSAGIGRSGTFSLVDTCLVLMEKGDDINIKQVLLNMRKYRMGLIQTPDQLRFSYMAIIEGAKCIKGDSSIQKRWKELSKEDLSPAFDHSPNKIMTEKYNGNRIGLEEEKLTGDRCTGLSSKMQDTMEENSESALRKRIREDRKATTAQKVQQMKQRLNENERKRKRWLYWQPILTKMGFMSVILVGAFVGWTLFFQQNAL

[5] = target: T4, Phosphotyrosine protein phosphatase (Mycobacterium tuberculosis, UniProt A0A045ISB3); experiment: Inhibition of Mycobacterium tuberculosis His-tagged PtpB expressed in Escherichia coli Rosetta 2 (DE3) using pNPP as substrate after 30 mins by spectrophotometric method
T4 sequence (A0A045ISB3 whole entry): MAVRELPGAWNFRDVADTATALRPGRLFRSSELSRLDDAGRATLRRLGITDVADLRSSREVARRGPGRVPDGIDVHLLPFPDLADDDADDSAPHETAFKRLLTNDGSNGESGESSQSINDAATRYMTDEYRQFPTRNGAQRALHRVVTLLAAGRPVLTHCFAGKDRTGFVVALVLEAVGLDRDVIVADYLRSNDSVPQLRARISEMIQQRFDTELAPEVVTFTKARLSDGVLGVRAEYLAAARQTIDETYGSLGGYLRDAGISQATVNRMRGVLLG

| SMILES | IC50 [1] | IC50 [2] | inhibition at 200 µM [3] | IC50 [4] | IC50 [5] |
| --- | --- | --- | --- | --- | --- |
| COc1ccc(Cl)cc1S(=O)(=O)Nc1ccc2oc(-c3ccc(NS(=O)(=O)c4ccc(Cl)s4)cc3)nc2c1 | 11 µM | 10 µM | 39% | 9.2 µM | 6.4 µM |
| O=C(O)c1cccc(S(=O)(=O)Nc2ccc(-c3nc4cc(NS(=O)(=O)c5cccc(C(=O)O)c5)ccc4o3)cc2)c1 | > 100 µM | > 100 µM | 7% | > 100 µM | 9.9 µM |
| O=S(=O)(Nc1ccc(-c2nc3cc(NS(=O)(=O)c4ccc(Cl)s4)ccc3o2)cc1)c1ccc(F)c(C(F)(F)F)c1 | 14 µM | 8.6 µM | 0% | 8.5 µM | 6.8 µM |
| Cc1ccccc1S(=O)(=O)Nc1ccc(-c2nc3cc(NS(=O)(=O)c4ccccc4C)ccc3o2)cc1 | 14 µM | 12 µM | 0% | 18 µM | 4.9 µM |
| Cc1cccc(S(=O)(=O)Nc2ccc(-c3nc4cc(NS(=O)(=O)c5cccc(C)c5)ccc4o3)cc2)c1 | 16 µM | 13 µM | 0% | 17 µM | 5.8 µM |
| O=S(=O)(Nc1ccc(-c2nc3cc(NS(=O)(=O)c4ccc(C(F)(F)F)cc4)ccc3o2)cc1)c1ccc(C(F)(F)F)cc1 | 7.9 µM | 6.4 µM | 0% | 13 µM | 2.8 µM |
| O=[N+]([O-])c1cc(S(=O)(=O)Nc2ccc3oc(-c4ccc(NS(=O)(=O)c5ccc(Cl)s5)cc4)nc3c2)ccc1Cl | 8.4 µM | 9.4 µM | 1% | 8.9 µM | 4.6 µM |
| O=C(O)c1ccccc1S(=O)(=O)Nc1ccc(-c2nc3cc(NS(=O)(=O)c4ccccc4C(=O)O)ccc3o2)cc1 | > 100 µM | > 100 µM | 22% | > 100 µM | 4.2 µM |
| CCc1ccc(S(=O)(=O)Nc2ccc3oc(-c4ccc(NS(=O)(=O)c5ccc(Cl)s5)cc4)nc3c2)cc1 | 15 µM | 11 µM | 0% | 15 µM | 7.1 µM |
| O=S(=O)(Nc1ccc(-c2nc3cc(NS(=O)(=O)c4ccc(Cl)s4)ccc3o2)cc1)c1ccc2ccccc2c1 | 11 µM | 6.9 µM | 0% | 13 µM | 3.9 µM |
| O=S(=O)(Nc1ccc2oc(-c3ccc(NS(=O)(=O)c4cccc5ccccc45)cc3)nc2c1)c1ccc(Cl)s1 | 9.1 µM | 5.4 µM | 0% | 15 µM | 2.7 µM |
| O=[N+]([O-])c1cccc(S(=O)(=O)Nc2ccc(-c3nc4cc(NS(=O)(=O)c5cccc([N+](=O)[O-])c5)ccc4o3)cc2)c1 | 24 µM | 14 µM | 0% | 29 µM | 9.1 µM |
| COC(=O)c1ccc(S(=O)(=O)Nc2ccc(-c3nc4cc(NS(=O)(=O)c5ccc(C(=O)OC)cc5)ccc4o3)cc2)cc1 | 22 µM | 11 µM | 0% | 17 µM | 11 µM |
| O=c1ccc2cc(S(=O)(=O)Nc3ccc4oc(-c5ccc(NS(=O)(=O)c6ccc(Cl)s6)cc5)nc4c3)ccc2o1 | 11 µM | 13 µM | 18% | 9.3 µM | 4.1 µM |
| O=[N+]([O-])c1cc(S(=O)(=O)Nc2ccc(-c3nc4cc(NS(=O)(=O)c5ccc(Cl)s5)ccc4o3)cc2)ccc1Cl | 15 µM | 8 µM | 29% | 18 µM | 4 µM |
| O=S(=O)(Nc1ccc2oc(-c3ccc(NS(=O)(=O)c4ccc(Cl)s4)cc3)nc2c1)c1ccc2ccccc2c1 | 7.7 µM | 7.9 µM | 0% | 7.4 µM | 5.4 µM |
| O=S(=O)(Nc1ccc(-c2nc3cc(NS(=O)(=O)c4cccc(Cl)c4)ccc3o2)cc1)c1cccc(Cl)c1 | 13 µM | 16 µM | 0% | 17 µM | 2.3 µM |
| O=S(=O)(Nc1ccc(-c2nc3cc(NS(=O)(=O)c4cccc5nonc45)ccc3o2)cc1)c1ccc(Cl)s1 | 19 µM | 16 µM | 14% | 25 µM | 8.6 µM |
| O=S(=O)(Nc1ccc(-c2nc3cc(NS(=O)(=O)c4ccccc4C(F)(F)F)ccc3o2)cc1)c1ccccc1C(F)(F)F | 15 µM | 14 µM | 35% | 22 µM | 8.1 µM |
| O=S(=O)(Nc1ccc2oc(-c3ccc(NS(=O)(=O)c4ccc(Cl)s4)cc3)nc2c1)c1ccc(Br)cc1 | 12 µM | 6.9 µM | 28% | 14 µM | 4.1 µM |
| COc1ccc(S(=O)(=O)Nc2ccc3oc(-c4ccc(NS(=O)(=O)c5ccc(Cl)s5)cc4)nc3c2)cc1 | 16 µM | 12 µM | 41% | 24 µM | 9.6 µM |
| O=S(=O)(Nc1ccc(-c2nc3cc(NS(=O)(=O)c4cccc5ccccc45)ccc3o2)cc1)c1ccc(Cl)s1 | 5.1 µM | 6.5 µM | 12% | 7.3 µM | 2.2 µM |
| O=S(=O)(Nc1ccc(-c2nc3cc(NS(=O)(=O)c4ccc5ncsc5c4)ccc3o2)cc1)c1ccc2ncsc2c1 | 20 µM | 7 µM | 0% | 12 µM | 20 µM |
| COC(=O)c1ccccc1S(=O)(=O)Nc1ccc(-c2nc3cc(NS(=O)(=O)c4ccccc4C(=O)OC)ccc3o2)cc1 | 21 µM | 10 µM | 0% | 14 µM | 11 µM |
| O=c1ccc2cc(S(=O)(=O)Nc3ccc(-c4nc5cc(NS(=O)(=O)c6ccc(Cl)s6)ccc5o4)cc3)ccc2o1 | 15 µM | 8.4 µM | 0% | 17 µM | 5.5 µM |
| O=S(=O)(Cc1ccccc1)Nc1ccc(-c2nc3cc(NS(=O)(=O)Cc4ccccc4)ccc3o2)cc1 | 25 µM | 23 µM | 0% | 31 µM | 27 µM |
| O=S(=O)(Nc1ccc(-c2nc3cc(NS(=O)(=O)c4ccc(Cl)s4)ccc3o2)cc1)c1ccc(Br)cc1 | 8.8 µM | 8.8 µM | 0% | 11 µM | 5.3 µM |
| COc1ccc(S(=O)(=O)Nc2ccc(-c3nc4cc(NS(=O)(=O)c5ccc(OC)cc5)ccc4o3)cc2)cc1 | 15 µM | 14 µM | 0% | 16 µM | 12 µM |
| O=S(=O)(Nc1ccc(-c2nc3cc(NS(=O)(=O)c4cccc5nsnc45)ccc3o2)cc1)c1cccc2nsnc12 | 17 µM | 10 µM | 0% | 17 µM | 7 µM |
